Data reported in ChEMBL document CHEMBL1129442, “Synthesis and structure-activity relationship of pyrazolo[3,4-d]pyrimidines: potent and selective adenosine A1 receptor antagonists” (J Med Chem, 1996).

Key:
Adenosine receptor A1 = biological target: T1, Adenosine receptor A1 (Rattus norvegicus, UniProt P25099); assay: Displacement of [3H]N6-PIA from Adenosine A1 receptor from rat whole brain
T1 sequence (P25099 whole entry): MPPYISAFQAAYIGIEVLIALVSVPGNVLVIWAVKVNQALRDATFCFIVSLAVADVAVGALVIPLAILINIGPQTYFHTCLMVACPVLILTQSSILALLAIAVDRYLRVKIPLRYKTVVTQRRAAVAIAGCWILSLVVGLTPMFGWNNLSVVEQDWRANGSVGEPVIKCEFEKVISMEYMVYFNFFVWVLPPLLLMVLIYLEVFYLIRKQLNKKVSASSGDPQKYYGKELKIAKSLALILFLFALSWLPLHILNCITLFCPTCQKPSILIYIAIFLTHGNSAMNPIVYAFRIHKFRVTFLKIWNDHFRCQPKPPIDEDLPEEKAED
Method in brief: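 Rat whole-brain membranes (100 µg, pretreated with 0.1 U/mg adenosine deaminase, 10 min, 37 °C) incubated 90 min at 25 °C with 1 nM (R)-[3H]-N6-PIA in 50 mM Tris-HCl pH 7.4. Test compound given at ≥12 concentrations, final Me2SO 1%, 2% or 5%. Nonspecific binding defined with 10 µM 2-chloroadenosine. Bound ligand collected by filtration on glass fiber filters. Ki derived from IC50 via Cheng-Prusoff (Kd 1 nM). At least two experiments in duplicate, mean ± SEM.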

Adenosine receptor A2a = Adenosine receptor A2a (Rattus norvegicus, UniProt P30543); assay: Inhibition of [3H]CGS-21680 binding to Adenosine A2A receptor of rat striatal membranes; assay type: cell membranes, Membrane
Adenosine receptor A2a, sequence (P30543 whole entry): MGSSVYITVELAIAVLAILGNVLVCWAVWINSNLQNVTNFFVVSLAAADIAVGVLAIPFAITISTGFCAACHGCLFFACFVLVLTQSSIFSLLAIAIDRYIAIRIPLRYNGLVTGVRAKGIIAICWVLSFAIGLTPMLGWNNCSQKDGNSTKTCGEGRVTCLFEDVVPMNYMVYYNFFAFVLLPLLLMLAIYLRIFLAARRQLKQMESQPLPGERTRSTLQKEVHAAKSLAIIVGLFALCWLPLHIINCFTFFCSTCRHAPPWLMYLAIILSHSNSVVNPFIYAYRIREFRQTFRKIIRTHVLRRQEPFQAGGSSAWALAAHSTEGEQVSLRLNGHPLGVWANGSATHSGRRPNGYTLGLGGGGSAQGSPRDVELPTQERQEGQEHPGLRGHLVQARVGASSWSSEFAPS
Method in brief: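 Rat striatal membranes (150 µg, adenosine deaminase-pretreated) incubated 120 min at 25 °C with 5 nM [3H]CGS 21680 in 50 mM Tris-HCl, 10 mM MgCl2, pH 7.4. Test compound given at ≥12 concentrations, final Me2SO 1%, 2% or 5%. Nonspecific binding defined with 20 µM 2-chloroadenosine. Bound ligand filtered as for the A1 assay. Ki derived from IC50 via Cheng-Prusoff (Kd 14.9 nM). At least two experiments in duplicate, mean ± SEM.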

[1] = biological target: Adenosine receptors; A1 & A2a (Rattus norvegicus) (UniProt P25099+P30543); assay: Ratio of Binding Constants for adenosine A2A and A1 receptors; assay type: protein assay
Adenosine receptors; A1 & A2a (Rattus norvegicus), sequence (P30543 whole entry, looked up, one chain of several): as the sequence (P30543 whole entry) above

[2] = biological target: Adenosine receptor A2a (Rattus norvegicus) (UniProt P30543); assay: Percent inhibition of [3H]CGS-21680 binding to Adenosine A2A receptor rat striatal membranes; assay type: cell membranes; conditions: Membrane, concentration not given here
Adenosine receptor A2a (Rattus norvegicus), sequence (P30543 whole entry): as above

In the case of `CCC(Sc1nc(SC)c2cnn(-c3ccccc3)c2n1)C(N)=O` (centres undefined), the Ki (Adenosine receptor A1) is reported as 8.4 nM, the Ki (Adenosine receptor A2a) is reported as 796 nM and the Ratio [1] is reported as 95.
In the case of `CC(C)C(Sc1nc2c(cnn2-c2ccccc2)c(=S)[nH]1)C(N)=O` (centres undefined), the Ki (Adenosine receptor A1) is reported as 256 nM.
Work on `CCCC(Sc1nc(S)c2cnn(-c3ccccc3)c2n1)C(N)=O` (centres undefined) yielded a Ratio [1] of 79.
In the case of `CCCCC(Sc1nc(NC)c2cnn(-c3ccccc3)c2n1)C(N)=O` (centres undefined), the Ki (Adenosine receptor A1) is reported as 0.745 nM, the Ki (Adenosine receptor A2a) is reported as 247 nM and the Ratio [1] is reported as 332.
Compound `CCCCC(Sc1nc(N)c2cnn(-c3ccccc3)c2n1)C(N)=O` (centres undefined) has a Ki (Adenosine receptor A1) of 0.939 nM, a Ki (Adenosine receptor A2a) of 88.3 nM and a Ratio [1] of 94.
`CC(C)C(Sc1nc(S)c2cnn(-c3ccccc3)c2n1)C(N)=O` (centres undefined) gave an inhibition [2] of 44% and a Ratio [1] greater than 78.
`CCCC(Sc1nc(SC)c2cnn(-c3ccccc3)c2n1)C(N)=O` (centres undefined) gave a Ki (Adenosine receptor A1) of 7.55 nM, a Ki (Adenosine receptor A2a) of 4380 nM and a Ratio [1] of 580.
`CCC(Sc1nc(S)c2cnn(-c3ccccc3)c2n1)C(N)=O` (centres undefined) showed a Ratio [1] of 56.
`CCCCC(Sc1nc(SC)c2cnn(-c3ccccc3)c2n1)C(N)=O` (centres undefined) was tested, and the inhibition [2] was 12%, the Ki (Adenosine receptor A1) was 6.81 nM and the Ratio [1] was greater than 5900.
Work on `CCC(Sc1nc(N)c2cnn(-c3ccccc3)c2n1)C(N)=O` (centres undefined) yielded a Ki (Adenosine receptor A1) of 1.56 nM, a Ki (Adenosine receptor A2a) of 44.5 nM and a Ratio [1] of 29.
`CC(C)C(Sc1nc(N)c2cnn(-c3ccccc3)c2n1)C(N)=O` (centres undefined) gave a Ki (Adenosine receptor A1) of 2.73 nM, a Ki (Adenosine receptor A2a) of 147 nM and a Ratio [1] of 54.
With `CSc1nc(SC(C(N)=O)C(C)C)nc2c1cnn2-c1ccccc1` (centres undefined) the inhibition [2] was 37%, the Ki (Adenosine receptor A1) was 15.7 nM and the Ratio [1] was greater than 1300.
`CCCC(Sc1nc(N)c2cnn(-c3ccccc3)c2n1)C(N)=O` (centres undefined) gave a Ki (Adenosine receptor A1) of 1.08 nM, a Ki (Adenosine receptor A2a) of 35.3 nM and a Ratio [1] of 33.
For `CCCCC(Sc1nc(S)c2cnn(-c3ccccc3)c2n1)C(N)=O` (centres undefined), the inhibition [2] was 52%, the Ki (Adenosine receptor A1) was 37.2 nM and the Ratio [1] was greater than 270.
`CCCC(Sc1nc2c(cnn2-c2ccccc2)c(=S)[nH]1)C(N)=O` (centres undefined) was tested, and the Ki (Adenosine receptor A1) was 56.3 nM and the Ki (Adenosine receptor A2a) was 4450 nM.
`CCC(Sc1nc2c(cnn2-c2ccccc2)c(=S)[nH]1)C(N)=O` (centres undefined) gave a Ki (Adenosine receptor A1) of 155 nM and a Ki (Adenosine receptor A2a) of 8750 nM.
